Test results from ChEMBL document CHEMBL2375318, “Design, synthesis and antimicrobial activity of novel benzothiazole analogs” (Eur J Med Chem, 2013).
Values after ≈ are worked out from the molar mass of the structure shown.

Tests used:
Aspergillus fumigatus = test: Antimicrobial activity against Aspergillus fumigatus clinical isolate after 18 to 24 hrs by micro-dilution method; assay type: functional
Outline: (§1)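 Broth micro-dilution MIC, fungi. Fresh broth cultures were made in normal saline. Compounds were serially diluted in microtiter plates across 8 concentrations, 100 down to 0.78. Standardized inoculum was 1–2 × 10^7 cfu/ml. Medium was Sabouraud dextrose pH 7.3 ± 0.2. Plates were incubated aerobically at 37 °C for 18–24 h. MIC is the lowest concentration with no visible growth or turbidity versus control. Fluconazole was the reference.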

Aspergillus niger = test: Antimicrobial activity against Aspergillus niger clinical isolate after 18 to 24 hrs by micro-dilution method; assay type: functional; outline: as §1
Cryptococcus neoformans = test: Antifungal activity against Cryptococcus neoformans clinical isolate after 18 to 24 hrs by micro-dilution method; assay type: functional; outline: as §1
Pichia kudriavzevii = test: Antifungal activity against Candida krusei ATCC 6258 after 18 to 24 hrs by micro-dilution method; assay type: functional; outline: as §1
Candida albicans [1] = test: Antifungal activity against Candida albicans ATCC 90028 after 18 to 24 hrs by micro-dilution metho; assay type: functional; outline: as §1
Candida albicans [2] = test: Antifungal activity against Candida albicans clinical isolate after 18 to 24 hrs by micro-dilution method; assay type: functional; outline: as §1
Candida tropicalis = test: Antifungal activity against Candida tropicalis ATCC 750 after 18 to 24 hrs by micro-dilution method; assay type: functional; outline: as §1
Shigella boydii = test: Antimicrobial activity against Shigella boydii clinical isolate after 18 to 24 hrs by micro-dilution method; assay type: functional
[3] = Cytotoxicity against human RBC assessed as hemolytic activity at 100 uM after 1 hr by spectophotometry; assay type: cell-based, Erythrocyte; conditions: red blood cells (RBC), read-out: Activity
Outline: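 Hemolysis, fresh human blood. RBCs were washed three times in PBS (spun 3000 rpm, 7 min, room temperature) and adjusted to 5×10^8 cells/ml. Cell suspension was added to buffer holding 100 μM compound in 1% v/v DMSO/PBS. Controls were 1% DMSO/PBS and sterile water. Samples were shaken at 37 °C for 1 h, spun at 1300 rpm for 5 min, and supernatant absorbance read at 540 nm.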

Pseudomonas aeruginosa = test: Antimicrobial activity against Pseudomonas aeruginosa ATCC 27893 after 18 to 24 hrs by micro-dilution method; assay type: functional
Klebsiella pneumoniae = test: Antimicrobial activity against Klebsiella pneumoniae clinical isolate after 18 to 24 hrs by micro-dilution method; assay type: functional
Escherichia coli = test: Antimicrobial activity against Escherichia coli ATCC 35218 after 18 to 24 hrs by micro-dilution method; assay type: functional
Salmonella typhi = test: Antimicrobial activity against Salmonella typhi MTCC 3216 after 18 to 24 hrs by micro-dilution method; assay type: functional, Salmonella enterica subsp. enterica serovar Typhi; conditions: Salmonella enterica
Outline: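 Broth microdilution with twofold serial dilutions from 100 down to 0.78, eight concentrations. Fresh cultures were made up in normal saline, and 0.1 ml of standardized inoculum (1–2 × 10^7 cfu/ml) was added per well. Plates were incubated aerobically at 37 °C for 18–24 h on Mueller-Hinton agar/Luria broth. MIC was the lowest concentration with no visible turbidity compared with the control.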

Enterococcus faecalis = test: Antimicrobial activity against Enterococcus faecalis clinical isolate after 18 to 24 hrs by micro-dilution method; assay type: functional
Staphylococcus aureus = test: Antimicrobial activity against Staphylococcus aureus ATCC 25323 after 18 to 24 hrs by micro-dilution method; assay type: functional

SMILES	MIC (Aspergillus fumigatus) [µg/mL]	MIC (Aspergillus niger) [µg/mL]	MIC (Cryptococcus neoformans) [µg/mL]	MIC (Pichia kudriavzevii) [µg/mL]	MIC (Candida albicans [1]) [µg/mL]	MIC (Candida albicans [2]) [µg/mL]	MIC (Candida tropicalis) [µg/mL]	MIC (Shigella boydii) [µg/mL]	hemolysis at 1 h, 100 µM [3] [%]	MIC (Pseudomonas aeruginosa) [µg/mL]	MIC (Klebsiella pneumoniae) [µg/mL]	MIC (Escherichia coli) [µg/mL]	MIC (Salmonella typhi) [µg/mL]	MIC (Enterococcus faecalis) [µg/mL]	MIC (Staphylococcus aureus) [µg/mL]
c1ccc2c(-n3cc(CN(Cc4cn(-c5cccc6ccccc56)nn4)c4nc5ccccc5s4)nn3)cccc2c1	> 100	> 100	> 100	> 100	> 100	> 100	> 100	> 100	34	> 100	> 100	> 100	> 100	> 100	> 100
Brc1ccc(-n2cc(CN(Cc3cn(-c4ccc(Br)cc4)nn3)c3nc4ccccc4s3)nn2)cc1	3.12 (≈ 5.01 µM)	3.12 (≈ 5.01 µM)	1.56 (≈ 2.51 µM)	6.25 (≈ 10 µM)	6.25 (≈ 10 µM)	12.5 (≈ 20.1 µM)	6.25 (≈ 10 µM)	> 100	12.4	> 100	> 100	> 100	> 100	> 100	> 100
Fc1ccc(-n2cc(CN(Cc3cn(-c4ccc(F)c(Cl)c4)nn3)c3nc4ccccc4s3)nn2)cc1Cl	25 (≈ 43.9 µM)	6.25 (≈ 11 µM)	1.56 (≈ 2.74 µM)	3.12 (≈ 5.48 µM)	6.25 (≈ 11 µM)	25 (≈ 43.9 µM)	12.5 (≈ 22 µM)	100 (≈ 176 µM)	5.32	3.12 (≈ 5.48 µM)	50 (≈ 87.8 µM)	25 (≈ 43.9 µM)	6.25 (≈ 11 µM)	3.12 (≈ 5.48 µM)	6.25 (≈ 11 µM)
Fc1ccc(-n2cc(CN(Cc3cn(-c4ccc(F)cc4Cl)nn3)c3nc4ccccc4s3)nn2)c(Cl)c1	6.25 (≈ 11 µM)	25 (≈ 43.9 µM)	1.56 (≈ 2.74 µM)	6.25 (≈ 11 µM)	50 (≈ 87.8 µM)	6.25 (≈ 11 µM)	6.25 (≈ 11 µM)	100 (≈ 176 µM)	12.3	6.25 (≈ 11 µM)	100 (≈ 176 µM)	3.12 (≈ 5.48 µM)	6.25 (≈ 11 µM)	6.25 (≈ 11 µM)	50 (≈ 87.8 µM)
COc1cc(-n2cc(CN(Cc3cn(-c4cc(OC)c(OC)c(OC)c4)nn3)c3nc4ccccc4s3)nn2)cc(OC)c1OC	> 100	> 100	> 100	6.25 (≈ 9.69 µM)	> 100	> 100	> 100	> 100	36.6	> 100	> 100	> 100	> 100	> 100	> 100
Fc1ccccc1-n1cc(CN(Cc2cn(-c3ccccc3F)nn2)c2nc3ccccc3s2)nn1	> 100	> 100	> 100	> 100	> 100	> 100	> 100	> 100	26.5	> 100	> 100	> 100	> 100	> 100	> 100
OC(Cn1cncn1)(Cn1cncn1)c1ccc(F)cc1F [FLUCONAZOLE]	1.56 (≈ 5.09 µM)	1.56 (≈ 5.09 µM)	0.78 (≈ 2.55 µM)	1.56 (≈ 5.09 µM)	1.56 (≈ 5.09 µM)	3.12 (≈ 10.2 µM)	1.56 (≈ 5.09 µM)								
CCc1ccc(-n2cc(CN(Cc3cn(-c4ccc(CC)cc4)nn3)c3nc4ccccc4s3)nn2)cc1	> 100	> 100	> 100	> 100	> 100	> 100	> 100	> 100	48.3	> 100	> 100	50 (≈ 96 µM)	> 100	> 100	> 100
FC(F)(F)Oc1ccc(-n2cc(CN(Cc3cn(-c4ccc(OC(F)(F)F)cc4)nn3)c3nc4ccccc4s3)nn2)cc1	25 (≈ 39.5 µM)	12.5 (≈ 19.8 µM)	3.12 (≈ 4.93 µM)	12.5 (≈ 19.8 µM)	3.12 (≈ 4.93 µM)	12.5 (≈ 19.8 µM)	12.5 (≈ 19.8 µM)	100 (≈ 158 µM)	9.12	25 (≈ 39.5 µM)	12.5 (≈ 19.8 µM)	25 (≈ 39.5 µM)	> 100	12.5 (≈ 19.8 µM)	12.5 (≈ 19.8 µM)
